The list is not random: actives were taken first. Their share in the collection is about 2.8%.
MC4R ag barr: MC4R agonists recruiting beta-arrestin, primary screen, cell-based, luminescence, agonist arm of biased-ligand search | Melanocortin receptor 4 (Homo sapiens), P32245 | U2OS MC4R beta-arrestin complementation; percent of melanotan II response, DMSO zero | activation, % at 8.9 µM | actives 0.98% (n = 360,000) | AID 540308, 2011;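 active means activation above a per-plate cutoff, the mean activation of sample wells on that plate plus 3 SD, cut at about 8% in these data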
m5-HT2A agonist: mouse Htr2a agonists via beta-arrestin recruitment, primary screen, cell-based, luminescence; CHO-K1 mHTR2A beta-arrestin complementation; percent of 30 µM serotonin response; actives 0.66% (n = 360,000); activation, % at 7.6 µM; 5-hydroxytryptamine receptor 2A (Mus musculus), P35363;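 active means activation above a run cutoff, the mean activation of all tested compounds plus 3 SD, cut at about 14% in these data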;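 further: 0% = plate median of compound wells and 100% = 30 µM serotonin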
Target sequence (P35363 whole entry, looked up): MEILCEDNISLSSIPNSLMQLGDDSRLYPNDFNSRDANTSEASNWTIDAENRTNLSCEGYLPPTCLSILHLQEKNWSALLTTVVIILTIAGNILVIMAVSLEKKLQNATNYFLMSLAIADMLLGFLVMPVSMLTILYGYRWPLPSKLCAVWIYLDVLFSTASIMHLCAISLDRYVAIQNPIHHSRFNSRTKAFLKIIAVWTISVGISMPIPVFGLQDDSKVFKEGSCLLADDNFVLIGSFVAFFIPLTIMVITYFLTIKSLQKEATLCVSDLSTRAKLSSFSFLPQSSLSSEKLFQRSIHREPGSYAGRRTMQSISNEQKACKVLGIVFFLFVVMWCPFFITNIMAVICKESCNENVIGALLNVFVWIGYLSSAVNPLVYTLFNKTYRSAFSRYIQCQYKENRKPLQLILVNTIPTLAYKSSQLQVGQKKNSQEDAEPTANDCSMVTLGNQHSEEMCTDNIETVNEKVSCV
EBI2 antag: EBI2 receptor antagonists, beta-arrestin recruitment, primary screen, cell-based, luminescence, 7a,25-OHC stimulation, uHTS | G-protein coupled receptor 183 (Homo sapiens), P32249 | inhibition, % at 5 µM | actives 0.81% (n = 360,000) | 7a,25-OHC stimulated | AID 651636, 2012; in the data active means inhibition above about 38%;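 further: enzyme fragment complementation signal reports receptor beta-arrestin coupling in cells; 0% = agonist plus DMSO wells and 100% = wells without agonist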
MC4R antagonist: MC4R antagonists of cAMP signaling, primary screen, cell-based, TR-FRET, antagonist arm of biased-ligand search | actives 0.48% (n = 360,000) | AID 540295, 2011 | Melanocortin receptor 4 (Homo sapiens), P32245 | MC4R-expressing cells, MTII-stimulated cAMP, LANCE TR-FRET | inhibition, % at 6.5 µM;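 active means inhibition above its plate's cutoff, the mean of tested wells on that plate plus 3 SD, cut at about 29% in these data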;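 further: 0% = Melanotan II alone and 100% = Melanotan II plus saturating MCL0020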
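Assay system: human MC4R-expressing U2OS cells; reagent: Melanotan II stimulation of cells; dosing: 6.5 µM single dose; timing: compound 30 min, challenge 1 h, detection 1 h; signal: TR-FRET cAMP assay; replicates: one well per compound, no replicates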
cAMP nonselect: nonselective cAMP signaling inhibitors, parental cells, counter-screen for MC4R biased antagonist project, cell-based, TR-FRET, U2OS, forskolin, triplicate. AID 602193, 2012. actives 26% (n = 1,600). shares compounds with MC4R antagonist. LANCE TR-FRET. inhibition, % at 6.5 µM;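 active means mean inhibition over triplicates above the low-control well mean plus 3 SD, set per campaign, cut at about 13% in these data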;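 further: signal is single emission at 671 nm which falls as cellular cAMP rises; 0% = forskolin-stimulated wells and 100% = buffer without forskolin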
MC4R antag conf: MC4R cAMP antagonists, retest, confirmation, cell-based, TR-FRET | shares compounds with MC4R antagonist | MC4R-expressing cells, MTII-stimulated cAMP | inhibition, % at 6.5 µM | actives 27% (n = 1,600) | AID 602195, 2012; in the data active means inhibition above about 29%;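 further: 0% = agonist stimulated wells alone and 100% = agonist stimulated wells plus saturating reference antagonist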
* = called active by the depositor; . = no result given.

SMILES | MC4R ag barr | m5-HT2A agonist | EBI2 antag | MC4R antagonist | cAMP nonselect | MC4R antag conf
COc1ccc(F)cc1-c1cc(C(=O)N2CCc3ccccc3C2)[nH]n1 | -1 | -2 | 4 | -5 | . | .
CCOC(=O)CC(NC(=O)Cn1nnc(-c2ccccc2F)n1)c1ccc(OC)cc1 (stereo not given) | 1 | -1 | -5 | 30* | 3 | 1
O=C(O)c1cc(-c2ccc3c(c2)OCO3)nc2ccc(Br)cc12 | -2 | -2 | -7 | 37* | 12 | 30*
O=C(CSc1cnc2ccccc2n1)NC1CCCC1 | -1 | 3 | 2 | 25 | . | .
O=C(/C=C/c1ccco1)N1CCN(S(=O)(=O)c2ccccc2)CC1 | -1 | 0 | 9 | 1 | . | .
CS(=O)(=O)c1ccc(C(=O)NCCN2C(=O)S/C(=C\c3cccnc3)C2=O)cc1[N+](=O)[O-] | -2 | -6 | -1 | 32* | 18* | 33*
O=C(C1CCCN1S(=O)(=O)c1cccc2cccnc12)N1CCn2c1nc1ccccc12 (stereo not given) | 2 | -2 | 7 | 0 | . | .
COc1ccc(CN2CCN(c3ccccn3)CC2)c(OC)c1C | 1 | 3 | 7 | 5 | . | .
CNC(=O)C1CC(=O)N(CCc2ccc(OC)c(OC)c2)C(=Nc2ccc(F)cc2)S1 (stereo not given) | -2 | 2 | -3 | -2 | . | .
O=C(CSc1ncn[nH]1)N/N=C/c1ccc(C(F)(F)F)cc1 | -1 | -2 | 3 | -4 | . | .
CCOC(=O)C(C)(C)Sc1ncnc2nc[nH]c12 | 0 | -4 | -9 | 13 | . | .
Cc1ccc(NC(=O)c2ccccc2[N+](=O)[O-])nc1 | 1 | -5 | -7 | 38* | 0 | -8
CC(=O)Nc1ccc(N(C(=O)Cc2c[nH]c3ccccc23)C(C(=O)NC2CCCCC2)c2ccco2)cc1 (stereo not given) | -2 | -7 | 1 | 5 | . | .
NC(=O)c1ccc(SCC(=O)OCC(=O)NCC2CCCCC2)c([N+](=O)[O-])c1 | -3 | 3 | -2 | 31* | 10 | 36*
COc1ccccc1NC(=O)CSc1nnnn1C1CCCCC1 | 3 | -10 | -1 | 30* | 1 | 3
COc1cc(Br)cc2cc(C(=O)N3CCOCC3)c(=O)oc12 | -1 | 5 | -6 | 1 | . | .
O=C(O)c1cccc(S(=O)(=O)Nc2ccccc2-c2ccccc2)c1 | 0 | 1 | -6 | 29* | 3 | -8
O=C(Oc1cccc(C(=S)N2CCOCC2)c1)c1ccc([N+](=O)[O-])cc1[N+](=O)[O-] | -1 | 2 | 14 | 37* | 6 | 29*
c1ccc(Cn2c(CNc3nc4ccccc4n3CCN3CCCCC3)nc3ccccc32)cc1 | -3 | -8 | 19 | 29* | -5 | 28
COc1ccccc1C(=O)NC(CCSC)C(=O)OCC(=O)N1CCCC1=O (stereo not given) | -2 | 3 | -18 | 29* | 17* | 42*
COc1cc(N2C(=O)C=CC2=O)ccc1N1C(=O)C=CC1=O | -4 | 7 | 23 | 103* | 62* | 79*
Cc1ccc(S(=O)(=O)N2CCCCC2)cc1NC(=O)COC(=O)c1cc[n+]([O-])cc1 | 2 | 0 | -4 | 29* | 3 | -4
Cn1c(=O)c2c(nc(Sc3n[nH]c(N)n3)n2Cc2ccccc2Cl)n(C)c1=O | 1 | 3 | -11 | 29* | 0 | -4
CN(C)c1ncnc2c1ncn2[C@H]1CN(Cc2ccco2)C[C@@H](CO)O1 | 1 | 1 | -1 | 3 | . | .
CCN(CC)S(=O)(=O)c1ccc(N2CCOCC2)c(NC(=O)c2ccccc2F)c1 | -3 | -2 | 5 | 30* | 3 | 18
SMILES | MC4R ag barr | m5-HT2A agonist | EBI2 antag | MC4R antagonist | cAMP nonselect | MC4R antag conf
CC(Sc1nnc(NC2CCCCC2)s1)C(=O)Nc1ccc2c(c1)C(=O)c1ccccc1C2=O (stereo not given) | 3 | 2 | 9 | 30* | 0 | 3
Cc1ccc(S(=O)(=O)c2c(O)c3ccc(C(=O)O)cc3[nH]c2=O)cc1 | -1 | -5 | 3 | 19 | . | .
CC(=O)c1ccc(NC(=O)C2(S(=O)(=O)c3ccccc3)CC2)cc1 | 0 | 7 | -4 | 30* | 0 | -3
CCCCn1c(=O)c(CCC(=O)OCC(=O)Nc2cc(Cl)ccc2OC)nc2ccccc21 | -2 | 0 | -11 | 7 | . | .
N#Cc1ccc(C(=O)N2CCCCC2c2cc(C(=O)NCc3ccccc3)no2)cc1 (stereo not given) | -1 | -6 | 5 | 8 | . | .
CCCCn1c(OC(=S)N(CC)CC)cc(C)nc1=S | . | -8 | -2 | . | . | .
Cc1ccc2nc(Nc3ccc(Cl)cc3)c3nncn3c2c1 | 1 | 6 | 8 | -11 | . | .
S=c1[nH]nc(C(c2ccccc2)C2CCCCC2)o1 (stereo not given) | 0 | 4 | 2 | 30* | 2 | 2
O=C(NCc1cccnc1)C(=O)Nc1nc2ccccc2s1 | -1 | -1 | -5 | 30* | -4 | -19
C=CC(=O)N1C/C(=C/c2ccc(Cl)cc2)C(=O)/C(=C\c2ccc(Cl)cc2)C1 | -3 | 1 | 75* | 45* | 22* | 21
OCCN1CCN(c2ncnc3c2ncn3[C@H]2CN(Cc3cccnc3)C[C@@H](CO)O2)CC1 | -1 | -3 | -2 | 12 | . | .
Cc1cc(-c2ccc(Br)s2)nc(-n2cccc2)n1 | -1 | 2 | -1 | 41* | 10 | -8
Cc1ccnc(NC(=O)CNC(=O)c2sc3ccccc3c2Cl)c1 | 3 | -2 | -3 | 9 | . | .
Cc1cccc(CS(=O)(=O)c2ncc(Cl)c(C(=O)Nc3nnc(C(C)C)s3)n2)c1 | -3 | -5 | 35 | 58* | 27* | 54*
O=C(O)CCC(=O)N1N=C(c2ccc(Br)cc2)CC1c1cccs1 (stereo not given) | -2 | 1 | -11 | 30* | 4 | 6
S=C1NC[C@H](Cc2ccccc2)N1CC1CCN(CCCC2CCCC2)CC1 | 4 | -9 | -3 | 63* | 2 | 0

Screening results as filed in PubChem BioAssay.
